Data set [1] in a line: Apparent permeability in RRCK cells from apical to basolateral side. Particulars: dog, MDCK. It is filed as ADME, cell-based, Canis lupus familiaris, MDCKII-LE. In short, it runs like this:
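RRCK cell monolayer permeability assay; apparent permeability reported in cm/s.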

Data set [2] can be described thus: Apparent intrinsic clearance in human liver microsomes. It is filed as ADME, microsome. Particulars: read-out: CLH(app).
The test system of data set [3] is Rattus norvegicus. Put plainly: Antiinflammatory activity in Lewis rat CIA model assessed as reduction in paw swelling at 100 mg/kg, po bid treated on day 11 post immunization for 8 days by plethysmographic method. The format is functional, organism-based. The procedure, abridged: (§1)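 Female Lewis rats (about 7−9 weeks old, n = 10 per group) immunized on day 0 with bovine type II collagen in incomplete Freund's adjuvant and boosted on day 7. Oral dosing twice daily as solution or suspension in vehicle (0.5% methylcellulose, 2% Tween 80 in water), vehicle-only controls. Paw volume measured daily by plethysmograph, body weight recorded daily.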

The test system of data set [4] is Rattus norvegicus. Put plainly: In vivo receptor occupancy at IRAK4 in spleen of Lewis rat CIA model at 100 mg/kg, po measured at 1 hr postdose. It is filed as functional. In short, it runs like this:
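Lewis female rats (7–9 wk, n = 10/group), immunized with bovine type II collagen/IFA on day 0 and boosted day 7. Oral dosing twice daily in therapeutic mode (started after disease onset), vehicle 0.5% methylcellulose, 2% Tween 80 in water. Spleens sampled 1 h postdose, flash frozen. Kinase occupancy measured by KiNativ profiling with an ATP-competitive probe.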

In data set [5] the test system is Rattus norvegicus. Put plainly: In vivo receptor occupancy at IRAK4 in spleen of po dosed Lewis rat CIA model measured at 1 hr postdose. It is filed as functional, organism-based.
Data set [6] concerns the target CYP2C9 (Homo sapiens, UniProt P11712). Put plainly: Inhibition of CYP2C9 in human liver microsomes at 3 uM. The format is ADME.
The nature of data set [7]: Thermodynamic solubility of compound at pH 6.5. It is filed as physicochemical. Conditions: buffer, read-out: Therm_solubility.
Data set [8] has as its target CYP2C8 (Homo sapiens, UniProt P10632). Put plainly: Inhibition of CYP2C8 in human liver microsomes at 3 uM. It is filed as ADME.
For data set [9], the target named is CYP3A4 (Homo sapiens, UniProt P08684). Put plainly: Inhibition of CYP3A4 in human liver microsomes at 3 uM. The format is ADME.
The nature of data set [10]: Half life in rat. It is filed as ADME. Particulars: in vivo.
Data set [11] is described as follows: Fraction unbound in rat plasma. The format is ADME, cell-free. In short, it runs like this: (§2)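 Fraction unbound in plasma measured by equilibrium dialysis.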
In data set [12] the target is CYP1A2 (Homo sapiens, UniProt P05177). Put plainly: Inhibition of CYP1A2 in human liver microsomes at 3 uM. It is filed as ADME.
Data set [13] in a line: Fraction unbound in human plasma. It is filed as ADME, cell-free. The procedure, abridged: as §2
Data set [14] deals with CYP2D6 (Homo sapiens, UniProt P10635). Put plainly: Inhibition of CYP2D6 in human liver microsomes at 3 uM. It is filed as ADME.
A short description of data set [15]: Oral bioavailability in rat. Particulars: in vivo. It is filed as ADME, organism-based.
In data set [16] the test system is Rattus norvegicus. Put plainly: Antiinflammatory activity in Lewis rat CIA model assessed as reduction in paw swelling at 30 mg/kg, po bid treated on day 11 post immunization for 8 days by plethysmographic method. It is filed as functional, organism-based. The procedure, abridged:
as §1

For data set [17], the target named is T1, Interleukin-1 receptor-associated kinase 4 (Homo sapiens) (UniProt Q9NWZ3).
T1 sequence (whole entry): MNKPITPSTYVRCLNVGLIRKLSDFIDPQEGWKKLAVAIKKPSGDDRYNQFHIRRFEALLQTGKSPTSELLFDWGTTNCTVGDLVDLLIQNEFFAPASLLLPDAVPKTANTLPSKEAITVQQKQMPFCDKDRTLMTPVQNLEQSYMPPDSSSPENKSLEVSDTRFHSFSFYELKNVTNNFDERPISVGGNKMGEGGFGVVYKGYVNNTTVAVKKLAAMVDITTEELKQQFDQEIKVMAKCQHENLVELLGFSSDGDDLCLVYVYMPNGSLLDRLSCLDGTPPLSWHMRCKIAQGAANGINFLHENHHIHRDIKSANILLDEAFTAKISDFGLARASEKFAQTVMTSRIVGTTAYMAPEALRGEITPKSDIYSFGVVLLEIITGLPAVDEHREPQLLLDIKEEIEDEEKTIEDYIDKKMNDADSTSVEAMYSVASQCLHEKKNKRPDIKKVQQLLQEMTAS
Put plainly: Inhibition of IRAK4 in human THP1 cell lysate.

In data set [18] the target is Voltage-gated inwardly rectifying potassium channel KCNH2 (Homo sapiens, UniProt Q12809). Put plainly: Inhibition of human ERG.
For data set [19], the system named is Rattus norvegicus. Put plainly: Clearance in iv dosed rat. The format is ADME, organism-based. Conditions: in vivo.
Data set [20] is described as follows: Lipophilicity, log D of compound. It is filed as physicochemical. Particulars: octanol/water.
For data set [21], the target named is T2, Interleukin-1 receptor-associated kinase 4 (Homo sapiens, UniProt Q9NWZ3).
T2 sequence (Q9NWZ3 whole entry): T1 sequence (whole entry)
Put plainly: Inhibition of N-terminal His6-tagged human full length IRAK4 preincubated for 20 mins followed by biotinylated-AGAGRDKYKTLRQIR substrate addition in presence of ATP measured after 60 mins by DELFIA method.

In data set [22] the target is T2, Interleukin-1 receptor-associated kinase 4. Put plainly: Inhibition of IRAK4 in human PBMC assessed as reduction in R848-stimulated TNF alpha production after 3 hrs.
The target of data set [23] is T1, Interleukin-1 receptor-associated kinase 4 (Homo sapiens). Conditions: 909 uM.
Data set [24] shares this target. Conditions: 236 uM.

Each structure is given as a SMILES string. In brackets after ≈: the same amount, converted by molar mass. Activity calls are given as the source filed them. No cut-off for these calls is given here.

Sequence of Voltage-gated inwardly rectifying potassium channel KCNH2 (Q12809 whole entry): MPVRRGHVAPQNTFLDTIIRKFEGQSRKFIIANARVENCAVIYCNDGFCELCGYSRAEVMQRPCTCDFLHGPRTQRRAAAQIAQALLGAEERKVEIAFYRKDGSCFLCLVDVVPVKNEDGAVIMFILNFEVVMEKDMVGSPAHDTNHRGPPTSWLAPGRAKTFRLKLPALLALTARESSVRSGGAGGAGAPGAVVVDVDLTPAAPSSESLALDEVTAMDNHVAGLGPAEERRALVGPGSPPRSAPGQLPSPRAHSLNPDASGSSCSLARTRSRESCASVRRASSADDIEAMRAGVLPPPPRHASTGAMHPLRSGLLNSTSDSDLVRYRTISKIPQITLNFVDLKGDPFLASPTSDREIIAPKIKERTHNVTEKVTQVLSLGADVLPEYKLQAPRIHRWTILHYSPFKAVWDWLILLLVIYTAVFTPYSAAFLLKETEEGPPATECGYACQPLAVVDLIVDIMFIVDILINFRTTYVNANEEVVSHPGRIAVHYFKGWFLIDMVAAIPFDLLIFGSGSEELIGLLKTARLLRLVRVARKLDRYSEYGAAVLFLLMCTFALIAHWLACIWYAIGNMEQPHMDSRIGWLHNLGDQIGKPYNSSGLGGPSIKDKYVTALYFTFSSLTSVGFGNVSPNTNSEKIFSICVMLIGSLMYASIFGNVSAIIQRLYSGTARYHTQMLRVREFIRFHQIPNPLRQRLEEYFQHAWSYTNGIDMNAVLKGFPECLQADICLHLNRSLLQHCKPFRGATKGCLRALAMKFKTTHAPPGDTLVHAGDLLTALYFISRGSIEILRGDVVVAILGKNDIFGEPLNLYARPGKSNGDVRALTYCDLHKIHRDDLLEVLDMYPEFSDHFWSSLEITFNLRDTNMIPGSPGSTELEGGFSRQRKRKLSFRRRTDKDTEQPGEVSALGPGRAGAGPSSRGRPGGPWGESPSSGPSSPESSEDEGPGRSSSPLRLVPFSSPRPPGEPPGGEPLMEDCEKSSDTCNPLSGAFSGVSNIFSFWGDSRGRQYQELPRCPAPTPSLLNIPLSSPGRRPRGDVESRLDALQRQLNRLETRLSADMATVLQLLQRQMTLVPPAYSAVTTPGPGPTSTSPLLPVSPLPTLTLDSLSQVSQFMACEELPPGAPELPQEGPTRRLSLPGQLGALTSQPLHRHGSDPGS
Sequence of CYP3A4 (P08684 whole entry): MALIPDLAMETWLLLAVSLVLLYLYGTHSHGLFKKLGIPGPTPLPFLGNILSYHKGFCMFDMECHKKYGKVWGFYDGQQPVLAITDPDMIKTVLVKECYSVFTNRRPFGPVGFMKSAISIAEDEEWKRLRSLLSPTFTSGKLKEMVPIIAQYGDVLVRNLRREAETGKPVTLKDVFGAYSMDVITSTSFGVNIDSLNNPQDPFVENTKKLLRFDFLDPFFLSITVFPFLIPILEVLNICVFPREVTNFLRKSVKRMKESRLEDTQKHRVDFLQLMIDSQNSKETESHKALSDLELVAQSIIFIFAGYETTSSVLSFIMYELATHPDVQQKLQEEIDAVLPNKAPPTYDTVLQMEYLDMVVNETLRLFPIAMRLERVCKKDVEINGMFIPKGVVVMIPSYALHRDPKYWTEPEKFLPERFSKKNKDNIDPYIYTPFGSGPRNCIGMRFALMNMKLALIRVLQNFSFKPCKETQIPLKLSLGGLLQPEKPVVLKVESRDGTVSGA
Sequence of CYP2D6 (P10635 whole entry): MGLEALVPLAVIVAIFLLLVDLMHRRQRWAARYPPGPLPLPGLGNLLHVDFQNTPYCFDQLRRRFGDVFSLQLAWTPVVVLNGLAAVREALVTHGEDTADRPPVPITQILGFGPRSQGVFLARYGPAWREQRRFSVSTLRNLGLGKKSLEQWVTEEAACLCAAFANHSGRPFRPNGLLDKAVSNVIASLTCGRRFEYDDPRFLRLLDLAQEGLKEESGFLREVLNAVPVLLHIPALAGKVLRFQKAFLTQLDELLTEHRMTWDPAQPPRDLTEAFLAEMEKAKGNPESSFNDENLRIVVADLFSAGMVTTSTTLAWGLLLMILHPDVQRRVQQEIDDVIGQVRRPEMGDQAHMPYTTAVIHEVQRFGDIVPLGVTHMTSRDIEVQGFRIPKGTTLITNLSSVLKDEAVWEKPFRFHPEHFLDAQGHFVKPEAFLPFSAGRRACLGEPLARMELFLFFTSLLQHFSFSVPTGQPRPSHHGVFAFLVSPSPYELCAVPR
Sequence of CYP2C9 (P11712 whole entry): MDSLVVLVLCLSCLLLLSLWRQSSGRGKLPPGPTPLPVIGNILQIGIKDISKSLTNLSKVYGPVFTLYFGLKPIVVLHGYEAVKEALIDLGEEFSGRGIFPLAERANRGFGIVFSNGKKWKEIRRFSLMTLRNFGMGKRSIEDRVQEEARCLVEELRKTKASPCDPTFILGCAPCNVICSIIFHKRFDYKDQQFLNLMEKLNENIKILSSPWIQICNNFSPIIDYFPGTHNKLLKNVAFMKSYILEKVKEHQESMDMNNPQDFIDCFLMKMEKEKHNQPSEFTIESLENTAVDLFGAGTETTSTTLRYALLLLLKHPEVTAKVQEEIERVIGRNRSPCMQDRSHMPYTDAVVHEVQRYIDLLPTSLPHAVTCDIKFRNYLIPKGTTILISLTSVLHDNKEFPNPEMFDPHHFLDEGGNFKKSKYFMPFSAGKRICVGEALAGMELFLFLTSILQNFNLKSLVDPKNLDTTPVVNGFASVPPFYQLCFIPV
Sequence of CYP1A2 (P05177 whole entry): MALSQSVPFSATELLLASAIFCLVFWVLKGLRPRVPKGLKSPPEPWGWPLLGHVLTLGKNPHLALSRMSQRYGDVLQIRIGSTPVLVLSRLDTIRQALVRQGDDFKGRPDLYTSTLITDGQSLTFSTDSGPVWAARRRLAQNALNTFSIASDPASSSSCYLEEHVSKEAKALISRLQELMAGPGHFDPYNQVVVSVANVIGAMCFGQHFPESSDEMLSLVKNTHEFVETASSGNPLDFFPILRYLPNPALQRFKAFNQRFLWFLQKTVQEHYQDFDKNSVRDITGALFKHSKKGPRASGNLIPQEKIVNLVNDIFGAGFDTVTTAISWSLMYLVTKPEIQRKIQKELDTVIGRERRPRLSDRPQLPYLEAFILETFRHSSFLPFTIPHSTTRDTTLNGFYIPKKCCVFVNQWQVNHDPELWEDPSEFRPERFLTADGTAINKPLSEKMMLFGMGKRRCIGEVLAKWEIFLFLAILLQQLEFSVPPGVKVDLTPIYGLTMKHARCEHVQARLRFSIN
Sequence of CYP2C8 (P10632 whole entry): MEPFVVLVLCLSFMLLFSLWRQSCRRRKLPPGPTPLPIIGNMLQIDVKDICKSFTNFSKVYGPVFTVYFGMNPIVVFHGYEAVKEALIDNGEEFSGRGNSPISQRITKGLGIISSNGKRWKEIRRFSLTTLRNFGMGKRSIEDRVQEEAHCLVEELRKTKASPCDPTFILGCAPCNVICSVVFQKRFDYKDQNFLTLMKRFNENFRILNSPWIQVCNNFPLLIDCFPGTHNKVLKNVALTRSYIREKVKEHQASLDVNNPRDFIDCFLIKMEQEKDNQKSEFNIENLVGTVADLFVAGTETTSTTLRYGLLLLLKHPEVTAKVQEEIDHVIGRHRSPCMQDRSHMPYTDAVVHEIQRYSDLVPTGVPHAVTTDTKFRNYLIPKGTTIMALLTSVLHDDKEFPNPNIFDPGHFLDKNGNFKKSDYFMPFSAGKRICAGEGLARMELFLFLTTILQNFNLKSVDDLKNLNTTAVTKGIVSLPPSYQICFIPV

As to `COc1cc2c(OC[C@H]3NC(=O)[C@@H](F)[C@H]3C)nccc2cc1C(N)=O`, in data set [1], the Papp A→B was found to be 9.9 ×10⁻⁶ cm/s. Also, in [2], the microsomal CLint is less than 9 µL/min/mg.
Turning to `CC(C)Oc1cc2c(OC[C@@H]3CCC(=O)N3)nccc2cc1C(N)=O`, in [1], the Papp A→B was found to be 10.7 ×10⁻⁶ cm/s. Further, the outcome in data set [3] and in [16] was Active. In addition, the Occ is 80% in [4] and “Dose-dependent effect” in data set [5]. Further, the inhibition at 3 µM in [6] was 13.6%; in [8] it was less than 10%; in [9] it was less than 10%; in data set [12] it was less than 10%; in data set [14] it was less than 10%. The microsomal CLint in [2] was determined as 10 µL/min/mg. Also, the solubility thermodynamic in [7] worked out at 78 µM (≈ 26.8 µg/mL). For the same compound, the half-life in [10] was 1.2 h. Besides, the fraction unbound was found to be 0.21 in data set [11] and 0.29 in [13]. In addition, the bioavailability in [15] turned out to be 57%. Moreover, the inhibition result in data set [17] is “Active”. Also, the IC50 in data set [18] was more than 30000 nM. This compound displayed a clearance in data set [19] of 23 mL/min/kg.
On to `COc1cc2c(OC[C@H]3NC(=O)[C@@H](C)[C@H]3C)nccc2cc1C(N)=O`, for which the apical-to-basolateral permeability (Papp A→B) in data set [1] was determined as 15.8 ×10⁻⁶ cm/s. Moreover, in [2], the microsomal CLint was found to be 9 µL/min/mg.
Turning to `COc1cc2c(OC[C@H]3NC(=O)[C@@H]4[C@@H](C)[C@@H]43)nccc2cc1C(N)=O`, the Papp A→B in data set [1] worked out at 13.5 ×10⁻⁶ cm/s. Besides, in [2], the microsomal CLint is less than 8 µL/min/mg.
Take `CC(C)Oc1cc2c(O[C@@H]3CCCNC3)nccc2cc1C(N)=O`: in data set [1], the Papp A→B is 11.4 ×10⁻⁶ cm/s. In data set [2], the microsomal CLint was 11 µL/min/mg. Further, in data set [20], the logD is 0.7. Also, the IC50 in [21] came out at 121 nM; in data set [22], 1550 nM.
`CC(C)Oc1cc2c(O[C@@H]3CCCNC3)ccnc2cc1C(N)=O`: in data set [1], the Papp A→B was determined as 2.8 ×10⁻⁶ cm/s. For the same compound, in [20], the logD came out at 0.4. Moreover, the IC50 in data set [21] was determined as 146 nM.
As for `COc1cc2c(OC[C@H]3NC(=O)[C@H](C)[C@H]3C)nccc2cc1C(N)=O`, the Papp A→B in [1] stood at 13.9 ×10⁻⁶ cm/s. Further, the microsomal CLint in data set [2] is 32 µL/min/mg.
The corresponding values for `COc1cc2c(OC[C@H]3NC(=O)[C@@H]4C[C@H]34)nccc2cc1C(N)=O` are 11.7 ×10⁻⁶ cm/s and less than 8 µL/min/mg.
The corresponding values for `CC[C@H]1[C@@H](COc2nccc3cc(C(N)=O)c(OC)cc23)NC(=O)[C@@H]1F` are 14.2 ×10⁻⁶ cm/s and 15 µL/min/mg.
Consider `CC(C)Oc1cc2ccccc2cc1C(N)=O`, for which the IC50 in data set [21] was determined as 2090 nM.
On the same count and under the same terms, then `CC(C)Oc1cc2c(-c3ccc(C#N)cc3)cccc2cc1C(N)=O`, with 71.9 nM.
For the compound `COc1cc2c(OC[C@H]3NC(=O)C[C@H]3C)nccc2cc1C(N)=O`, the Papp A→B in data set [1] worked out at 10.5 ×10⁻⁶ cm/s. Further, the microsomal CLint in [2] was less than 9 µL/min/mg.
In the case of `COC[C@@H]1CC(=O)N[C@@H]1COc1nccc2cc(C(N)=O)c(OC)cc12`, in data set [1], the Papp A→B was determined as 12.5 ×10⁻⁶ cm/s. Moreover, the microsomal CLint in [2] was less than 8 µL/min/mg. Moreover, the IC50 in data set [22] is 373 nM.
Consider `COc1cc2c(OC[C@H]3NC(=O)[C@H](F)[C@H]3C)nccc2cc1C(N)=O`, for which the Papp A→B in [1] was determined as 10.4 ×10⁻⁶ cm/s. Moreover, the microsomal CLint in data set [2] turned out to be 12 µL/min/mg.
For `CC(C)Oc1cc2c(OC[C@H]3CCC(=O)N3)nccc2cc1C(N)=O`, the Papp A→B in data set [1] stood at 10.5 ×10⁻⁶ cm/s.
For the compound `CC(C)Oc1ccccc1C(N)=O`, the results for the inhibition in [23] and in [24] were more than 50% and more than 10%, respectively. Besides, the IC50 in [21] worked out at 55000 nM.
In the case of `CCC[C@@H]1CC(=O)N[C@@H]1COc1nccc2cc(C(N)=O)c(OC)cc12`, in [1], the apical-to-basolateral permeability (Papp A→B) worked out at 18.9 ×10⁻⁶ cm/s. For the same compound, in data set [2], the microsomal CLint amounted to 44 µL/min/mg. For the same compound, the IC50 in [22] was 28.4 nM.
For the compound `COc1cc2c(OC[C@H]3NC(=O)[C@@]4(F)[C@@H]3[C@@H]4C)nccc2cc1C(N)=O`, the Papp A→B in data set [1] stood at 16.3 ×10⁻⁶ cm/s. Moreover, the microsomal CLint in data set [2] was less than 8 µL/min/mg.
The matching figures for `COc1cc2c(OC[C@@H]3CCC(=O)N3)ccnc2cc1C(N)=O`: 5.8 ×10⁻⁶ cm/s and less than 8 µL/min/mg.
The matching figures for `CC[C@@H]1CC(=O)N[C@@H]1COc1nccc2cc(C(N)=O)c(OC)cc12`: 17.9 ×10⁻⁶ cm/s and 14 µL/min/mg.
For the compound `COc1cc2c(OC[C@@H]3CCC(=O)N3)nccc2cc1C(N)=O`, the Papp A→B in data set [1] was 9.9 ×10⁻⁶ cm/s. Moreover, the microsomal CLint in data set [2] came to 9 µL/min/mg. The compound also registered a logD in data set [20] of 0.9. The same compound had a half-life in [10] of 1 h. Also, the bioavailability in data set [15] was determined as 44%. In data set [19], this compound showed a clearance of 35 mL/min/kg.
As for `CCOc1cc2c(OC[C@@H]3CCC(=O)N3)nccc2cc1C(N)=O`, the Papp A→B in data set [1] was found to be 10.6 ×10⁻⁶ cm/s. Also, in data set [2], the microsomal CLint was found to be 9 µL/min/mg.
As to `COc1cc2c(OC[C@@H]3CCC(=O)N3)cccc2cc1C(N)=O`, the Papp A→B in data set [1] was 14.2 ×10⁻⁶ cm/s. For the same compound, the microsomal CLint in data set [2] came out at 13 µL/min/mg. In data set [20], this compound came in with a logD of 1.5.

The values above are taken from ChEMBL document CHEMBL4014327 (J Med Chem, 2017).
